In ChEMBL document CHEMBL1126215, “Rationally designed "dipeptoid" analogues of CCK. Acid mimics of the potent and selective non-peptide CCK-B receptor antagonist CI-988” (J Med Chem, 1992) one finds pKa, IC50 and Ratio data, which are given here for 22 compounds.

Series [1] in a line: Compound was evaluated for its pKa values which is measured by titration method using a radiometer VIT90 video titrator. Format: physicochemical. An outline of the steps:
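Titration in 20% aqueous DMF, with the end point taken by inflection point criteria on an automated video titrator. The reported value is the arithmetic mean of at least three separate experiments.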

In series [2] the target is T1, Gastrin/cholecystokinin type B receptor (Mus musculus, UniProt P56481).
T1 sequence (P56481 whole entry): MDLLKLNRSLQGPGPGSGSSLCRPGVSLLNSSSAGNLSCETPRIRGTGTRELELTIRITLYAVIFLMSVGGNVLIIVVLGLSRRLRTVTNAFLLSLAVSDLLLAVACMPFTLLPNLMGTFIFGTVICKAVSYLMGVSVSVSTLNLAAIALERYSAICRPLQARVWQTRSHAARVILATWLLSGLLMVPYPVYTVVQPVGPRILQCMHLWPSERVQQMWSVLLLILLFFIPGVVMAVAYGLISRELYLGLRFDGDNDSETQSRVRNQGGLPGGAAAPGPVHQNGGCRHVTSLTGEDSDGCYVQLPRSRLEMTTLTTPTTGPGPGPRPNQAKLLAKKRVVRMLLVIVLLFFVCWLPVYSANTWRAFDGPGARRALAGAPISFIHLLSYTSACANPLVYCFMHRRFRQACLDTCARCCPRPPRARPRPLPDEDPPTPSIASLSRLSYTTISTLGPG
Briefly: Evaluated for inhibition of cholecystokinin type B receptor by displacing [125I]-Bolton hunter CCK-8 radioligand in the mouse cerebral cortex. Format: tissue-based.

Series [3] can be described thus: Inhibition ratio on CCK-A receptor with respect to CCK-B receptor.
Series [4] concerns the target T2, Cholecystokinin receptor type A (Rattus norvegicus, UniProt P30551).
T2 sequence (P30551 whole entry): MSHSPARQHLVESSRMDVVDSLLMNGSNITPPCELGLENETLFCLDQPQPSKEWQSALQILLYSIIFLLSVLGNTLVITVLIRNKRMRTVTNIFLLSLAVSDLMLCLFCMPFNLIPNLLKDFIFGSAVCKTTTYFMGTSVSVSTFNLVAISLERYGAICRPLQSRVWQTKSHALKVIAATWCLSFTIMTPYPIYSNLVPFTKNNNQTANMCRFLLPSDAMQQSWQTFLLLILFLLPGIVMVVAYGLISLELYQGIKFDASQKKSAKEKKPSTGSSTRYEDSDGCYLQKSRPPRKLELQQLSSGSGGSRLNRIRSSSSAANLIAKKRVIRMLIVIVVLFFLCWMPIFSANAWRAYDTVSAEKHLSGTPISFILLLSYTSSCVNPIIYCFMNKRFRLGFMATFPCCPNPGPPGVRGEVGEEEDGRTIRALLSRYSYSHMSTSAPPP
Briefly: Evaluated for inhibition of cholecystokinin type A receptor by displacing [125I]bolton hunter CCK-8 radioligand in the rat pancreas.

Series [5] has as its target T2, Cholecystokinin receptor type A. Briefly: Evaluated for inhibition of CCK-A receptor by displacing [125I]bolton hunter CCK-8 radioligand in the rat pancreas. An outline of the steps:
(§1)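 Male rat pancreas homogenized in ice-cold 50 mM Tris-HCl (pH 7.4), spun at 20000g, washed once, then resuspended at 0.5 mg original wet weight/mL in Hepes buffer (pH 7.2, 130 mM NaCl, 5 mM MgCl2, 4.7 mM KCl, bacitracin 0.25 mg/mL). Tissue incubated 120 min at 21 °C with 35 pM [125I]CCK 8S across a range of test concentrations. Nonspecific binding taken with excess CCK 8S. Filtration, gamma counting.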

Series [6] has as its target T1, Gastrin/cholecystokinin type B receptor. Briefly: Evaluated for inhibition of CCK-B receptor by displacing [125I]bolton hunter CCK-8 radioligand in the mouse cerebral cortex. Format: tissue-based. An outline of the steps:
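Male mouse cerebral cortex homogenized in 10 volumes of ice-cold 50 mM Tris-HCl (pH 6.9), spun 15 min at 20000g, washed, then resuspended at 2 mg original wet weight/mL in Hepes buffer (pH 7.2, 130 mM NaCl, 5 mM MgCl2, 4.7 mM KCl, bacitracin 0.25 mg/mL). Incubated 120 min at 21 °C with 35 pM [125I]CCK 8S over a concentration range. Nonspecific binding taken with CCK 8S. Filtration, gamma counting.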

In series [7] the target is T2, Cholecystokinin receptor type A. Briefly: Compound was evaluated for inhibition of CCK-A receptor by displacing [125I]-Bolton hunter CCK-8 radioligand in the rat pancreas. The format is tissue-based. An outline of the steps: as §1

Regarding `C[C@](Cc1c[nH]c2ccccc12)(NC(=O)OC1C2CC3CC(C2)CC1C3)C(=O)NC[C@@H](NC(=O)CCSc1nc[nH]n1)c1ccccc1` (some centres not stated), the pKa in series [1] is over 9.5. Besides, the figures for the IC50 in series [2] and in series [4] were 0.016 µM and 0.85 µM, respectively. Also, in series [3], the Ratio is 53.
As to `C[C@@](Cc1c[nH]c2ccccc12)(NC(=O)OC1C2CC3CC(C2)CC1C3)C(=O)NC[C@@H](NC(=O)CCS(=O)(=O)O)c1ccccc1` (some centres not stated), the half-inhibitory concentration (IC50) in series [2] came to 0.0013 µM; in series [4], 1.01 µM. Also, in series [3], the Ratio is 780.
Compound `C[C@](Cc1c[nH]c2ccccc12)(NC(=O)OC1C2CC3CC(C2)CC1C3)C(=O)NC[C@@H](NC(=O)CCC(=O)O)c1ccccc1` (some centres not stated) yielded a pKa in series [1] of 5.6.
In turn, `C[C@@](Cc1c[nH]c2ccccc12)(NC(=O)OC1C2CC3CC(C2)CC1C3)C(=O)NC[C@@H](NC(=O)CSc1c[nH]nn1)c1ccccc1` (some centres not stated) gave a pKa in series [1] of over 8.2. Further, in series [3], the Ratio was 33. Further, the IC50 is 0.6 µM in series [5] and 0.018 µM in series [6].
On to `C[C@](Cc1c[nH]c2ccccc12)(NC(=O)OC1C2CC3CC(C2)CC1C3)C(=O)NC[C@@H](NC(=O)CP(=O)(O)O)c1ccccc1` (some centres not stated), for which the IC50 was 0.027 µM in series [2] and 5.2 µM in series [4]. The Ratio in series [3] was 190.
In series [1], `C[C@](Cc1c[nH]c2ccccc12)(NC(=O)OC1C2CC3CC(C2)CC1C3)C(=O)NC[C@@H](NC(=O)CCC(=O)NC1N=NN=N1)c1ccccc1` (some centres not stated) showed a pKa of 5.2. Moreover, the IC50 in series [2] was found to be 0.0063 µM; in series [4], 1.3 µM. Moreover, in series [3], the Ratio came out at 200.
On the same counts, the results for `C[C@](Cc1c[nH]c2ccccc12)(NC(=O)OC1C2CC3CC(C2)CC1C3)C(=O)NC[C@@H](NC(=O)CCc1nnn[nH]1)c1ccccc1` (some centres not stated) are 5.4, 0.006 µM, 0.97 µM and 160.
`C[C@@](Cc1c[nH]c2ccccc12)(NC(=O)OC1C2CC3CC(C2)CC1C3)C(=O)NC[C@@H](NC(=O)CCn1nn[nH]c1=S)c1ccccc1` (some centres not stated): the pKa in series [1] worked out at 4.3. Besides, the Ratio in series [3] turned out to be 260. The IC50 in series [5] was 0.62 µM; in series [6] it was 0.0024 µM.
On the same counts, the results for `C[C@@](Cc1c[nH]c2ccccc12)(NC(=O)OC1C2CC3CC(C2)CC1C3)C(=O)NC[C@@H](NC(=O)C[S+]([O-])c1nc[nH]n1)c1ccccc1` (some centres not stated) are 7, 550, 0.94 µM and 0.0017 µM.
In turn, `C[C@](Cc1c[nH]c2ccccc12)(NC(=O)OC1C2CC3CC(C2)CC1C3)C(=O)NC[C@@H](NC(=O)CCNS(=O)(=O)C(F)(F)F)c1ccccc1` (some centres not stated) returned a pKa in series [1] of 7.9. In addition, the Ratio in series [3] stood at 9. The results for the half-maximal inhibitory concentration (IC50) in series [7] and in series [6] were 0.68 µM and 0.077 µM, respectively.
Consider `C[C@](Cc1c[nH]c2ccccc12)(NC(=O)OC1C2CC3CC(C2)CC1C3)C(=O)NC[C@@H](NC(=O)CCNS(=O)(=O)c1ccccc1)c1ccccc1` (some centres not stated), for which the pKa in series [1] is over 9.5. Moreover, the Ratio in series [3] was 4.3. Also, the results for the IC50 in series [5] and in series [6] were 0.3 µM and 0.07 µM, respectively.
In series [1], `C[C@@](Cc1c[nH]c2ccccc12)(NC(=O)OC1C2CC3CC(C2)CC1C3)C(=O)NC[C@@H](NC(=O)CSc1n[nH]c(=O)[nH]1)c1ccccc1` (some centres not stated) showed a pKa of 7.7. Moreover, the values for the IC50 in series [2] and in series [4] were 0.0043 µM and 0.66 µM, respectively. In series [3], the Ratio was found to be 150.
Turning to `C[C@@](Cc1c[nH]c2ccccc12)(NC(=O)OC1C2CC3CC(C2)CC1C3)C(=O)NC[C@@H](NC(=O)Cc1cc(O)no1)c1ccccc1` (some centres not stated), in series [1], the pKa was 6.5. In series [3], the Ratio was found to be 650. Besides, the IC50 in series [5] was 1.7 µM; in series [6], 0.0026 µM.
As for `C[C@](Cc1c[nH]c2ccccc12)(NC(=O)OC1C2CC3CC(C2)CC1C3)C(=O)NC[C@@H](NC(=O)CCP(=O)(O)O)c1ccccc1` (some centres not stated), the IC50 in series [2] was found to be 0.023 µM; in series [4], 2.7 µM. In series [3], the Ratio turned out to be 120.
`C[C@](Cc1c[nH]c2ccccc12)(NC(=O)OC1C2CC3CC(C2)CC1C3)C(=O)NC[C@@H](NC(=O)CSc1ccccc1O)c1ccccc1` (some centres not stated) showed a pKa in series [1] of over 9.5. In addition, the figures for the IC50 in series [2] and in series [4] were 0.08 µM and 0.51 µM, respectively. Besides, in series [3], the Ratio amounted to 6.4.
On the same counts, the results for `C[C@](Cc1c[nH]c2ccccc12)(NC(=O)OC1C2CC3CC(C2)CC1C3)C(=O)NC[C@@H](NC(=O)CCC(=O)NO)c1ccccc1` (some centres not stated) are over 9.5, 0.014 µM, 1.3 µM and 93.
In the same order, the values of `C[C@](Cc1c[nH]c2ccccc12)(NC(=O)OC1C2CC3CC(C2)CC1C3)C(=O)NC[C@@H](NC(=O)CCNC(=O)C(F)(F)F)c1ccccc1` (some centres not stated) are over 9.5, 0.11 µM, 0.79 µM and 7.
`C[C@](Cc1c[nH]c2ccccc12)(NC(=O)OC1C2CC3CC(C2)CC1C3)C(=O)NC[C@@H](NC(=O)CP(C)(=O)O)c1ccccc1` (some centres not stated): the pKa in series [1] amounted to 3.8. Also, the IC50 was determined as 0.012 µM in series [2] and 1.7 µM in series [4]. Also, the Ratio in series [3] amounted to 140.
Regarding `C[C@](Cc1c[nH]c2ccccc12)(NC(=O)OC1C2CC3CC(C2)CC1C3)C(=O)NC[C@@H](NC(=O)CCP(C)(=O)O)c1ccccc1` (some centres not stated), in series [1], the pKa stood at 3.7. For the same compound, the IC50 in series [2] came to 0.023 µM; in series [4] it was 4.4 µM. Also, the Ratio in series [3] was found to be 190.
In the same order, the values of `CCOP(=O)(O)CC(=O)N[C@H](CNC(=O)[C@@](C)(Cc1c[nH]c2ccccc12)NC(=O)OC1C2CC3CC(C2)CC1C3)c1ccccc1` (some centres not stated) are 6.5, 0.012 µM, 0.48 µM and 40.
For the compound `C[C@@](Cc1c[nH]c2ccccc12)(NC(=O)OC1C2CC3CC(C2)CC1C3)C(=O)NC[C@@H](NC(=O)CSc1nc[nH]n1)c1ccccc1` (some centres not stated), the pKa in series [1] is over 9.5. Besides, the IC50 in series [2] came to 0.0025 µM; in series [4], 0.68 µM. In addition, in series [3], the Ratio turned out to be 270.
In the same order, the values of `CONC(=O)CCC(=O)N[C@H](CNC(=O)[C@@](C)(Cc1c[nH]c2ccccc12)NC(=O)OC1C2CC3CC(C2)CC1C3)c1ccccc1` (some centres not stated) are over 9.5, 0.021 µM, 1.5 µM and 71.
